Assay results: ChEMBL document CHEMBL5653631, “A Potent and Selective ULK1 Inhibitor Suppresses Autophagy and Sensitizes Cancer Cells to Nutrient Stress” (iScience, 2018)
Blank lines part the entries; values can stand above or below the molecule they belong to.

What was measured:
[1] = biological target: T1, Serine/threonine-protein kinase Nek9 (Homo sapiens) (UniProt Q8TD19); assay: Inhibition of human recombinant NEK9 at 500 nM in presence of ATP by radiometric assay relative to control
T1 sequence (whole entry): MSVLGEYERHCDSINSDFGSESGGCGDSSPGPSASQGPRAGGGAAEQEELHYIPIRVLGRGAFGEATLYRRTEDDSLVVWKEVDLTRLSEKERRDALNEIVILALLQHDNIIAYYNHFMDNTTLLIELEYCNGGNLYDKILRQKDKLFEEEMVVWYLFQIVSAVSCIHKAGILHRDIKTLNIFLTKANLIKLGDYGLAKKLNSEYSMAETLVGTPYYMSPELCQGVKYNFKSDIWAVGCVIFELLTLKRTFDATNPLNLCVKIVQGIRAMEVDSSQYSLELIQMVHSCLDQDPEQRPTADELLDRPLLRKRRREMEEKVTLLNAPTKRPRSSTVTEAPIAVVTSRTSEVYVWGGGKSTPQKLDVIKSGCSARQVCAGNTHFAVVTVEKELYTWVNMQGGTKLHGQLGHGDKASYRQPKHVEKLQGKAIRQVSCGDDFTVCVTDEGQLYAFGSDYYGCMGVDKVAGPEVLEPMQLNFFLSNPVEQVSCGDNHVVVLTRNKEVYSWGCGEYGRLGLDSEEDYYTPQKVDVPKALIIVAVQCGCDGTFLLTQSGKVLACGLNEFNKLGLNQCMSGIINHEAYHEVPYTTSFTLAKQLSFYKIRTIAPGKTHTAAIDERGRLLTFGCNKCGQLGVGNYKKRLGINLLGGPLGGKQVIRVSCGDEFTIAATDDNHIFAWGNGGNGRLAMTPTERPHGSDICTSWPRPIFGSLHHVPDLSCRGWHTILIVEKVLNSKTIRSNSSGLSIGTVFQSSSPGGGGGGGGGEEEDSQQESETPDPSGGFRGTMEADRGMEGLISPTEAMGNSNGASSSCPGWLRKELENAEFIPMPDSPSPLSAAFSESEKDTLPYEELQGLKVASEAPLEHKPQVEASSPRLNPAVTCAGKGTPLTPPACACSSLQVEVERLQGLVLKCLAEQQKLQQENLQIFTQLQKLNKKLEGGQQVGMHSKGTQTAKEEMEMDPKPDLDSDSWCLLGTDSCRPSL

[2] = biological target: Transient receptor potential cation channel subfamily M member 7 (Homo sapiens) (UniProt Q96QT4); assay: Inhibition of human recombinant ChaK1 at 500 nM related to control ULK1
[3] = biological target: Death-associated protein kinase 2 (Homo sapiens) (UniProt Q9UIK4); assay: Inhibition of human recombinant DAPK2 at 500 nM in presence of ATP by radiometric assay relative to control
[4] = biological target: Protein kinase C eta type (Homo sapiens) (UniProt P24723); assay: Inhibition of human recombinant PKCH at 500 nM related to control ULK1
[5] = biological target: SRSF protein kinase 1 (Homo sapiens) (UniProt Q96SB4); assay: Inhibition of human recombinant SRPK1 at 15 nM related to control ULK1
[6] = biological target: Serine/threonine-protein kinase B-raf (Homo sapiens) (UniProt P15056); assay: Inhibition of human recombinant BRAF at 15 nM in presence of ATP by radiometric assay relative to control
Procedure, shortened: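 Part of a radiometric in vitro activity panel of 327 recombinant human kinases. Each kinase was tested in duplicate at one inhibitor concentration. Activity remaining was expressed as a percentage of the vehicle control, and percent inhibition was taken as 100 minus that value.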

[7] = biological target: Tyrosine-protein kinase Yes (Homo sapiens) (UniProt P07947); assay: Inhibition of human recombinant YES at 40 nM in presence of ATP by radiometric assay relative to control
[8] = biological target: T2, Homeodomain-interacting protein kinase 4 (Homo sapiens) (UniProt Q8NE63); assay: Inhibition of human recombinant HIPK4 at 40 nM in presence of ATP by radiometric assay relative to control
T2 sequence (whole entry): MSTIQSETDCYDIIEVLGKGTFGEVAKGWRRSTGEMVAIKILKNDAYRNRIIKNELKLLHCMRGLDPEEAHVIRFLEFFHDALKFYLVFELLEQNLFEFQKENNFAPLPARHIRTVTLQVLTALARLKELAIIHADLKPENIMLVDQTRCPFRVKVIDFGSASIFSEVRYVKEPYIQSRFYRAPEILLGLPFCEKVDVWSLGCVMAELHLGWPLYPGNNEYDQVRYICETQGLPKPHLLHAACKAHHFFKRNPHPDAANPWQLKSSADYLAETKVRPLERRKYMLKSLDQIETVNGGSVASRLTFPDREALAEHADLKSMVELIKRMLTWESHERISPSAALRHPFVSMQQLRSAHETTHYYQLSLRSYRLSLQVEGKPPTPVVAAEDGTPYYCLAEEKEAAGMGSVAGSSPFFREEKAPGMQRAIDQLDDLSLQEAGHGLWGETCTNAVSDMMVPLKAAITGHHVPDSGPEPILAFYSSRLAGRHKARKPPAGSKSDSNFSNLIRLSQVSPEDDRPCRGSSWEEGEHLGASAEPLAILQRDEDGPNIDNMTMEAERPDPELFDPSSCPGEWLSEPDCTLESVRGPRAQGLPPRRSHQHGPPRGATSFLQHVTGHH

[9] = biological target: Transcription initiation factor TFIID subunit 1-like (Homo sapiens) (UniProt Q8IZX4); assay: Inhibition of human recombinant TAF1L at 40 nM in presence of ATP by radiometric assay relative to control
[10] = biological target: Serine/threonine-protein kinase PLK3 (Homo sapiens) (UniProt Q9H4B4); assay: Inhibition of human recombinant PLK3 at 40 nM related to control ULK1
Chain of Serine/threonine-protein kinase PLK3 (Homo sapiens) (Q9H4B4 whole entry, looked up): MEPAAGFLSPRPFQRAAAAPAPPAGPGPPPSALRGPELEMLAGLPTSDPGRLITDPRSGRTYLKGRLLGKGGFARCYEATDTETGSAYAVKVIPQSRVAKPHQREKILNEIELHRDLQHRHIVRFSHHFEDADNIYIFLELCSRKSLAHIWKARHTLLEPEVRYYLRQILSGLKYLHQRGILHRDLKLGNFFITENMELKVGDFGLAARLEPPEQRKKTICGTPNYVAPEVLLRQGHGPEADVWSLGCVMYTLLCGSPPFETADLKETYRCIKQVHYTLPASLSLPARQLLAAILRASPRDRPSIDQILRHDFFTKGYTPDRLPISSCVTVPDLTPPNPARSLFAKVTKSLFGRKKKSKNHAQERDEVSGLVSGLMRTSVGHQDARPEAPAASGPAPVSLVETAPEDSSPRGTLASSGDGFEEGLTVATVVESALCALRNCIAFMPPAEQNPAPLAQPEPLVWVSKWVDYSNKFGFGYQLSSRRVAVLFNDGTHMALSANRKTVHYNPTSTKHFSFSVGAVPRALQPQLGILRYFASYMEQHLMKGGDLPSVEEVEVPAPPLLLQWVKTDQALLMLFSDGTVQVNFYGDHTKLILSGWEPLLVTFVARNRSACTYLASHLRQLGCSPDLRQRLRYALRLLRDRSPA

Chain of Protein kinase C eta type (Homo sapiens) (P24723 whole entry): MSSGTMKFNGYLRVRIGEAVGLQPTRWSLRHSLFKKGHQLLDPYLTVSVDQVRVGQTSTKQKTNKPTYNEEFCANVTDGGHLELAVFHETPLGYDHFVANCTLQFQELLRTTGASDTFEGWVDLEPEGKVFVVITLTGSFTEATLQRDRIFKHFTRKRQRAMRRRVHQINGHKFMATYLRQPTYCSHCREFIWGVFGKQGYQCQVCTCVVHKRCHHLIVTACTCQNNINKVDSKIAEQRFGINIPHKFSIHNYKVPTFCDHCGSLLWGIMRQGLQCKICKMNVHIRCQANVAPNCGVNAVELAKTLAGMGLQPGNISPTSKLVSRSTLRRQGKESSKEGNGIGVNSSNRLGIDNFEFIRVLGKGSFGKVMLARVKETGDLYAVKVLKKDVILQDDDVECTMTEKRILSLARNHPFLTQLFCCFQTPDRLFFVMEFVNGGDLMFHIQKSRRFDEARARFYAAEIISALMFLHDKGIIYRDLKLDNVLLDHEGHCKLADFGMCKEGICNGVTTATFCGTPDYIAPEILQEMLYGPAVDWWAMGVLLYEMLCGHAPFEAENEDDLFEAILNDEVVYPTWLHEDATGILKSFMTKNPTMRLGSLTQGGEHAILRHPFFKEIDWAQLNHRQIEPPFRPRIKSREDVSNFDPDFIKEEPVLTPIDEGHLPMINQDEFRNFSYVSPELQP
Chain of Death-associated protein kinase 2 (Homo sapiens) (Q9UIK4 whole entry, looked up): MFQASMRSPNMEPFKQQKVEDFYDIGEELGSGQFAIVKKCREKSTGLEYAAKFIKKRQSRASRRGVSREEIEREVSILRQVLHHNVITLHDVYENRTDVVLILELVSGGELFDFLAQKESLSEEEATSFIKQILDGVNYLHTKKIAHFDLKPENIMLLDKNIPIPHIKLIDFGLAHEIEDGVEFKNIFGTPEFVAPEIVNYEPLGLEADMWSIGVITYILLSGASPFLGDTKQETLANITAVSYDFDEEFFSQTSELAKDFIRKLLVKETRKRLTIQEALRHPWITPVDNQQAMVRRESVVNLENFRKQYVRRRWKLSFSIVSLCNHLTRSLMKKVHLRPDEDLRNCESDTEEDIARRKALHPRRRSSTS
Chain of Transient receptor potential cation channel subfamily M member 7 (Homo sapiens) (Q96QT4 whole entry): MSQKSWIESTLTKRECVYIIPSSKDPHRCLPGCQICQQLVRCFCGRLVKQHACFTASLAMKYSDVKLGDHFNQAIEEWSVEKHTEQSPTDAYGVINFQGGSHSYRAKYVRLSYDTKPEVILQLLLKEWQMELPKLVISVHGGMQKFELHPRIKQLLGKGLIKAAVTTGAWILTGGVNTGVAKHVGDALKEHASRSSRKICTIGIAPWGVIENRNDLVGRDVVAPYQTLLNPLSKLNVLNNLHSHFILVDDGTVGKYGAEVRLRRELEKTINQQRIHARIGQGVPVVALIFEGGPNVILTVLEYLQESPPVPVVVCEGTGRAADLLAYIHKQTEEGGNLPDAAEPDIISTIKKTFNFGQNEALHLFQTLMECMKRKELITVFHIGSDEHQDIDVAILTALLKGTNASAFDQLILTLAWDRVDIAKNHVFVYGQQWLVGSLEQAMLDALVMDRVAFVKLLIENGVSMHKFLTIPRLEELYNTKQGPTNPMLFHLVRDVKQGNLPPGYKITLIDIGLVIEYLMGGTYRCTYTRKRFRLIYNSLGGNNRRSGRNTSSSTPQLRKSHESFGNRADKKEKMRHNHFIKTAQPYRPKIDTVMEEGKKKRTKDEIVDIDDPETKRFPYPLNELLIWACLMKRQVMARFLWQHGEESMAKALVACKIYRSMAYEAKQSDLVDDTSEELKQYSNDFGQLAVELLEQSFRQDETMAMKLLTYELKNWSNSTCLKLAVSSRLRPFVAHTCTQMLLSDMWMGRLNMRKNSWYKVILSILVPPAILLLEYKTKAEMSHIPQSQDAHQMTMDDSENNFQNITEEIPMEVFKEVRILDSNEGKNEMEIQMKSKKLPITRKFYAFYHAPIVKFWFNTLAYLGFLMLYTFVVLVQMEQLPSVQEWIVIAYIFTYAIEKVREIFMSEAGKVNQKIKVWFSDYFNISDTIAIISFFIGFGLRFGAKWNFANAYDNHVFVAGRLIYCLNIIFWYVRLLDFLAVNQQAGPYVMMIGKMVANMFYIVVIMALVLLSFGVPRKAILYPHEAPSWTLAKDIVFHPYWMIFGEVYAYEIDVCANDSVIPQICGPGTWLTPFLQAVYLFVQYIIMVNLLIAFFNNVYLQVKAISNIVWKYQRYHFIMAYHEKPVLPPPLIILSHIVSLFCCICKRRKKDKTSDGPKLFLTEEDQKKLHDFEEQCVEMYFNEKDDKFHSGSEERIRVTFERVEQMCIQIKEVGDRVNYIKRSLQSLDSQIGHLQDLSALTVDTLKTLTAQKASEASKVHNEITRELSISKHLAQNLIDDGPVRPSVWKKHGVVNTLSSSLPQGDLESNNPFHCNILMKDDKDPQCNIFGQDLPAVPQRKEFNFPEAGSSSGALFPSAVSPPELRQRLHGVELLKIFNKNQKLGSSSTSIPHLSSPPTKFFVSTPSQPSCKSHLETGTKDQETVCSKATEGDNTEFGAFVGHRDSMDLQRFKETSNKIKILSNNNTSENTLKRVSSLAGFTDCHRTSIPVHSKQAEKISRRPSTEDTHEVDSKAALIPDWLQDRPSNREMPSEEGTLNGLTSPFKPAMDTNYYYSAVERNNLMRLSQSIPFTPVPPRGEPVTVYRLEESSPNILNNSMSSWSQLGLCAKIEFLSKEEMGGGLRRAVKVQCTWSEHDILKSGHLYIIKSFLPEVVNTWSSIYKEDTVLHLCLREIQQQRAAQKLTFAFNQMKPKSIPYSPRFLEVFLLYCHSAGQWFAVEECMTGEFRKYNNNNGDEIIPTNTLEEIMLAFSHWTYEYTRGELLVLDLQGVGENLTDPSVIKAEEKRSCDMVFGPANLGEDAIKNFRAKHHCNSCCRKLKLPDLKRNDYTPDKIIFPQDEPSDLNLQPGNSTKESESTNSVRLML
Chain of Tyrosine-protein kinase Yes (Homo sapiens) (P07947 2-543 limits assumed): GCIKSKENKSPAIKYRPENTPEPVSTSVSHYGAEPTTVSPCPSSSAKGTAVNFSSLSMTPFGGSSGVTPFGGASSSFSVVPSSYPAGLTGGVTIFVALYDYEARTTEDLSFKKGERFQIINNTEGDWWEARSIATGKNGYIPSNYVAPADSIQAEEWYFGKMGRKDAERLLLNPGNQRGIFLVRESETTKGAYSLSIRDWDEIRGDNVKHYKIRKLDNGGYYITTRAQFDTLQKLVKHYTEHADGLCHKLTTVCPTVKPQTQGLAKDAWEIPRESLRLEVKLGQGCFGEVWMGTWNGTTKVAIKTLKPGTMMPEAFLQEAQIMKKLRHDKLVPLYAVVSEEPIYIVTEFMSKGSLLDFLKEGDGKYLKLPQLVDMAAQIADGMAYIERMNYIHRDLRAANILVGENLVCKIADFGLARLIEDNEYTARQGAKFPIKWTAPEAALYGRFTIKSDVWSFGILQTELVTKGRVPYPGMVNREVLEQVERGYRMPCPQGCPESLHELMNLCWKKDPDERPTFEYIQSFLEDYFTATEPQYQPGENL
Chain of Serine/threonine-protein kinase B-raf (Homo sapiens) (P15056 whole entry): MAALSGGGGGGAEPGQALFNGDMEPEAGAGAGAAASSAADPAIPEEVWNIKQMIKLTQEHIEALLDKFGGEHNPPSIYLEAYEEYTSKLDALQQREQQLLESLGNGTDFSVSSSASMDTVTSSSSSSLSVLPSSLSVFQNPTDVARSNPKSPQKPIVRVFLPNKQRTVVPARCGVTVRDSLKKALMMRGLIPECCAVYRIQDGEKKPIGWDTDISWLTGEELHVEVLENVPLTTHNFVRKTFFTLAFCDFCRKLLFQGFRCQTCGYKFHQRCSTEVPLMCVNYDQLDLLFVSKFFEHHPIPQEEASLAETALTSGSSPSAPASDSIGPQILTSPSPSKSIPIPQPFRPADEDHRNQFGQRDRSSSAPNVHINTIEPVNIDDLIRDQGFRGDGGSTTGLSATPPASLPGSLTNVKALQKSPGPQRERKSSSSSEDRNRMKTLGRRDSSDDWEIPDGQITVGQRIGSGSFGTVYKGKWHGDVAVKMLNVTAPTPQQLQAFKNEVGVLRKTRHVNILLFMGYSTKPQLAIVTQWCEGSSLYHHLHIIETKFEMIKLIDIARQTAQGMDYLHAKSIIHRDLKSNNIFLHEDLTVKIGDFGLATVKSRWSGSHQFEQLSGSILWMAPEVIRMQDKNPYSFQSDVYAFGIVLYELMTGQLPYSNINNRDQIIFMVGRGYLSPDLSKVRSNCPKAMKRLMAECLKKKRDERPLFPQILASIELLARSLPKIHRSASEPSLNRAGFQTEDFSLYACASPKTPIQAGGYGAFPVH

- fold change (FC) [2]: 0
- fold change (FC) [4]: 0.09
Structure (SMILES): CNC(=O)c1ccccc1Oc1nc(Nc2cc(OC)c(OC)c(OC)c2)ncc1Br
- inhibition [1]: 0%
- inhibition [3]: 0%

- fold change (FC) [5]: 0
- inhibition [6]: 11%
Structure (SMILES): CC(C)[C@H](NC(=O)c1cc(-c2cnn3cc(-c4ccc(OCCN5CCCCC5)cc4)cnc23)cs1)C(F)(F)F

- inhibition [7]: 23%
- inhibition [8]: 0%
- inhibition [9]: 47%
- fold change (FC) [10]: 0
Structure (SMILES): O=C(N[C@@H](C1CC1)C(F)(F)F)c1cc(-c2cnn3cc(-c4ccc(F)cc4)cnc23)cs1
